Source: ChEMBL document CHEMBL3259741, “Three new cucurbitane triterpenoids from Hemsleya penxianensis and their cytotoxic activities” (Bioorg Med Chem Lett, 2014)
Values after ≈ are worked out from the molar mass of the structure shown.

What was measured:
Type in all cases: functional, cell-based
[1] = Cytotoxicity against human H460 cells after 48 hrs by MTT assay; details: NCI-H460, 48 h
Outline: (§1)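 Cells in RPMI1640 with 15% FBS were trypsinized (0.25%) and seeded at 1 × 10^5/mL, then incubated 24 h at 37 °C in 5% CO2. Agents were added at final concentrations of 50, 10, 2, 0.4 and 0.08 for a further 48 h. MTT (0.5%) was applied for 4 h, formazan dissolved in DMSO, and OD read at 570 nm. % inhibition = (OD0−ODS)/OD0; IC50 was taken as 50% growth inhibition. Mean of three experiments in triplicate.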

[2] = system: SW-620; assay: Cytotoxicity against human SW620 cells after 48 hrs by MTT assay; details: SW-620, 48 h; outline: as §1
[3] = system: COLO 205; assay: Cytotoxicity against human COLO205 cells after 48 hrs by MTT assay; details: COLO 205, 48 h
Outline: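 COLO205 cells were grown in RPMI1640 with 15% FBS, seeded at 2 × 10^5/mL, and incubated 24 h at 37 °C in 5% CO2. Agents were then given at final 50, 10, 2, 0.4 and 0.08 for 48 h. Read-out used 0.5% MTT for 4 h, DMSO solubilization and OD at 570 nm. Inhibition = (OD0−ODS)/OD0; IC50 = concentration giving 50% inhibition. Mean of three experiments in triplicate.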

| Compound | IC50 [1] [µg/mL] | IC50 [2] [µg/mL] | IC50 [3] [µg/mL] |
| --- | --- | --- | --- |
| C/C(C=O)=C\CC[C@@H](C)[C@H]1CC[C@@]2(C)[C@@H]3CC=C4[C@@H](CC[C@H](O[C@@H]5O[C@H](CO)[C@@H](O)[C@H](O)[C@H]5O)C4(C)C)[C@]3(C)C(=O)C[C@]12C | 0.46 (≈ 0.746 µM) | 0.64 (≈ 1.04 µM) | 0.78 (≈ 1.26 µM) |
| CC(=O)O[C@@H]1C[C@@]2(C)[C@@H]3CC=C4[C@@H](C[C@H](O)[C@@H](O)C4(C)C)[C@]3(C)C(=O)C[C@]2(C)[C@H]1C(C)(O)C(=O)/C=C/C(C)(C)O (stereo partly drawn) | 3.43 (≈ 6.12 µM) | 0.42 (≈ 0.749 µM) | 0.44 (≈ 0.785 µM) |
| CC(=O)O[C@@H]1C[C@@]2(C)[C@@H]3CC=C4[C@@H](C[C@H](O[C@@H]5O[C@H](CO)[C@@H](O)[C@H](O)[C@H]5O)[C@@H](O)C4(C)C)[C@]3(C)C(=O)C[C@]2(C)[C@H]1C(C)(O)C(=O)/C=C/C(C)(C)OC(C)=O (stereo partly drawn) | 8.55 (≈ 11.2 µM) | 6.63 (≈ 8.67 µM) | 24.9 (≈ 32.6 µM) |
| C[C@H](CCC=C(CO)CO)[C@H]1CC[C@@]2(C)[C@@H]3CC=C4[C@@H](CC[C@H](O[C@@H]5O[C@H](CO)[C@@H](O)[C@H](O)[C@H]5O)C4(C)C)[C@]3(C)[C@H](O)C[C@]12C | 2.96 (≈ 4.65 µM) | 1.99 (≈ 3.12 µM) | 3.84 (≈ 6.03 µM) |
| CC(C)(O)CCC(=O)[C@](C)(O)[C@H]1[C@H](O)C[C@@]2(C)[C@@H]3CC=C4[C@@H](C[C@H](O)[C@@H](O)C4(C)C)[C@]3(C)C(=O)C[C@]12C | 7.09 (≈ 13.6 µM) | 1.03 (≈ 1.98 µM) | 0.64 (≈ 1.23 µM) |
| CC(=O)OC(C)(C)CCC(=O)[C@](C)(O)[C@H]1[C@H](O)C[C@@]2(C)[C@@H]3CC=C4[C@@H](C[C@H](O)[C@@H](O)C4(C)C)[C@]3(C)C(=O)C[C@]12C [HEMSLECIN A] | 11.5 (≈ 20.5 µM) | 1.11 (≈ 1.97 µM) | 1.09 (≈ 1.94 µM) |
